Hits are enriched below; roughly 1.6% of the tested compounds scored in any of these assays.
RBBP9 inhibitor: blocks human serine hydrolase RBBP9. O75884. recombinant RBBP9, FP-Rh probe fluorescence polarization. inhibition, % at 7.94 µM. 220,000 tested, 0.2% active. AID 1515;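 active means inhibition above the campaign mean of all tested compounds plus 3 SD, cut at about 14% in these data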;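 further: plate controls were DMSO wells with RBBP9 for no effect and wells lacking RBBP9 protein for full effect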
Target sequence (O75884 whole entry, looked up): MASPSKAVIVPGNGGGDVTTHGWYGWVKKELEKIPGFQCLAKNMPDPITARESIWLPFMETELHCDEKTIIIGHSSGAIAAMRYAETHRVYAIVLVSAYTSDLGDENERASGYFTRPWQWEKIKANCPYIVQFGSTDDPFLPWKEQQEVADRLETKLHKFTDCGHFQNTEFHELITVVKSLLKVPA
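Test system: recombinant human RBBP9; Timing: 30 min then 45 min, 25 °C; Detection: fluorescence polarization; Control set: RBBP9 with DMSO as uninhibited control, no-protein wells as full inhibition; Compound dosing: one concentration, 7.94 µM nominal, 0.794% DMSO; Probe or stimulus: FP-Rh activity-based probe, 375 nM before mixing.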
TCR-CD3 inh: human TCR-CD3 binding inhibition; TAMRA-labeled TCR probe fluorescence, biochemical; inhibition, % at 9.4 µM; 360,000 tested, 0.37% active; AID 651800; in the data active means inhibition above about 19%;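 further: recombinant mutant TCR 2C K166C tagged with TAMRA read by polarization; 0% = receptor in buffer alone and 100% = receptor with positive control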
eIF4H FP inh: inhibitors of RNA binding by human eIF4H | inhibition, % at 35 µM | eIF4H fluorescence polarization binding assay | 290,000 tested, 0.94% active | Q15056;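 further: calls also rest on retests at 20 µM and on dose response follow-up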
MLLE-PAM2 inh: blocks PAM2 peptide binding to the PABP1 MLLE domain | P11940 | GST-MLLE / FITC-PAM2 fluorescence polarization | inhibition, % at 20 µM | 360,000 tested, 0.36% active | AID 588489; in the data active means inhibition above about 35%, passing the limit was not always enough;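 further: plate controls were DMSO wells with GST-MLLE for no effect and wells lacking GST-MLLE protein for full effect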
PABP polyA inh: PABP-poly(A) binding inhibition; 290,000 tested, 1% active; P11940; PABP-poly(A) RNA binding, fluorescence polarization; calls only at 35 µM;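 further: calls also rest on retests at 20 µM and on dose response follow-up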
Active calls of the source: *; i = inactive; ? = inconclusive; . = no result shown; + = active, no number. Unless noted, how the calls were made is not given here.

SMILES	RBBP9 inhibitor	TCR-CD3 inh	eIF4H FP inh	MLLE-PAM2 inh	PABP polyA inh
Oc1c(Br)cc2oc3c(c2c1CNCc1ccccc1)CCCC3	7	0	26	-18	i
O=S1(=O)N[C@@H](Cc2ccccc2)COc2cc(N3CCOCC3)ccc21	.	4	.	.	.
COc1ccccc1CNC(=O)C(=O)NCC1CCCO1 (stereo not given)	-2	7	+	-9	+
Cc1cc(C(=O)OCC(=O)N2CC(=O)Nc3ccccc32)c(C)n1-c1ccc(F)cc1	-8	0	12	-7	i
CS(=O)(=O)N1N=C(c2cccs2)CC1c1ccccc1O (stereo not given)	-5	-1	59*	-10	+
CN=c1scc(C)n1/N=C/c1cc(Br)c(O)c(OC)c1	1	5	3	3	i
C[C@H](O)[C@@H]1C(=O)N2CCc3c([nH]c4c(-c5ccc6c(c5)OCO6)cccc34)[C@@H]2C[C@@H]1N(C)C(=O)NC1CCCCC1	.	0	.	.	.
Cc1ccc(NC(=O)COc2ccc(/C=C3/SC(=Nc4ccccc4)N(Cc4cccnc4)C3=O)cc2)cc1	-2	0	58*	-18	+
CC(C)CS(=O)(=O)C1=NN2C(=N)/C(=C\c3ccc(OC(=O)c4ccco4)cc3)C(=O)N=C2S1	.	11	66*	-20	+
COc1cc(CNc2cccc3c2S(=O)(=O)N([C@H](C)c2ccccc2)C[C@@H](COCc2ccccc2)O3)cc(OC)c1OC	.	1	.	.	.
O=C1NC(c2cccc(C(F)(F)F)c2)c2c(-c3ccccc3)n[nH]c21 (stereo not given)	.	1	.	.	.
CC(=O)Nc1cc(-c2ccccc2N(C)C)cn2c(-c3ccccc3)cnc12	.	5	.	38	.
c1ccc2c(c1)nc1n2C2(N3CCOCC3)CCCC2C1N1CCOCC1 (stereo not given)	.	0	57*	9	+
CC(=O)Nc1sc(/C(C#N)=C\c2cccc(Cl)c2)nc1-c1ccc(C)cc1	-6	-10	127*	i	+
CNc1ccc(Cl)cc1C(N)=O	7	-2	-6	-14	+
Nc1[nH]c(C(=O)c2ccccc2)c(-c2ccc(Cl)cc2F)c1C(=O)NCCc1c[nH]c2ccccc12	.	-2	.	.	.
Nc1[nH]c(C(=O)c2ccccc2)c(-c2ccc3c(c2)OCO3)c1C(=O)NCCc1c[nH]c2ccccc12	.	3	.	.	.
O=C(NC(=S)Nc1ccc(S(=O)(=O)N2CCCC2)cc1)C1CC1	5	3	-8	14	+
Cc1ccc(OCC(=O)c2cc(C)n(C)c2C)c([N+](=O)[O-])n1	-5	1	76*	-1	i
COc1ccc(NC(=O)c2cc(-c3ccco3)nc3ccccc23)cc1S(=O)(=O)N1CCOCC1	-4	14	71	-23	+
Cc1c(Cl)cccc1NC(=O)CNC(=O)c1ccccc1F	-7	6	2.4*	5	+
COC/C=C/C1=CC2=CC(=O)C(C)(OC(=O)c3cnc4ccccc4n3)C(=O)C2=CN1CC(C)C (stereo not given)	.	.	.	11	.
CCCCc1c(O)nc(SCCN(C)C)n(-c2ccccc2)c1=O	-9	1	-14	38*	i
COC(=O)C1=C(C)N(Cc2ccc(Br)cc2)C(=S)NC1c1cccc(Br)c1 (stereo not given)	.	2	.	.	.
CC(C)C[C@H]1COc2cccc(N3CCCCC3)c2S(=O)(=O)N1	.	-6	.	.	.
SMILES	RBBP9 inhibitor	TCR-CD3 inh	eIF4H FP inh	MLLE-PAM2 inh	PABP polyA inh
Cc1cc(F)ccc1NCc1ccccc1[N+](=O)[O-]	-6	1	-2	-6	i
Cc1ccc(NC(=O)c2cc(-c3ccco3)nc3ccccc23)cc1S(=O)(=O)N1CCOCC1	-5	-6	66*	-5	+
C[C@@H]1CN(C(=O)OC(C)(C)C)CCN1c1ccc(N2CCS(=O)(=O)CC2)c(C#N)c1	.	4	.	.	.
COC(=O)[C@]12C[C@H](CC(=O)N3CCC(c4ccccc4)CC3)C(=O)N(Cc3ccccc3)C1=C[C@H](C(C)C)O[C@@H]2C1CC1	.	-10	.	.	.
Cc1cc(C)c(S(=O)(=O)/N=C2/C=C(SCC(=O)O)C(=O)c3ccccc32)cc1C	1	.	-2	-2	i
Cc1cc(Nc2ccc(Cl)cc2)nc(N)n1	-2	7	6	10	i
O=C(Nc1ccc(S(=O)(=O)Nc2nccs2)cc1)c1ccc(F)c(S(=O)(=O)N2CCOCC2)c1	-8	-3	52*	-54	i
Cc1cccc(OC(=O)n2c(=S)oc3cc(Cl)ccc32)c1	-1	3	?	-75	+
c1cc(CNc2ccc3c(c2)OCO3)ccn1	3	17	21	80*	i
Nc1nc2c(-c3ccc([N+](=O)[O-])cc3)nnn2c2ccccc12	.	4	.	.	.
Cn1nnnc1SCc1nc2scc(-c3ccccc3)c2c(=O)[nH]1	-2	0	4	-29	i
COc1ccc2[nH]c(=O)c(CN(C3CCCCC3)C(c3nnnn3Cc3ccco3)C(C)C)cc2c1 (stereo not given)	10	.	63*	-24	+
COC(=O)[C@]12C[C@H](CC(=O)NCc3cccc(C(F)(F)F)c3)C(=O)N(Cc3ccccc3)C1=C[C@H](C(C)C)O[C@@H]2C1CC1	.	4	.	.	.
Cc1onc(-c2c(F)cccc2Cl)c1C(=O)NC(=S)Nc1c(C)n(C)n(-c2ccccc2)c1=O	-4	2	-3	45*	i
COC(=O)[C@]12C[C@H](CC(=O)NCCc3ccccc3OC)C(=O)N(Cc3ccc4c(c3)OCO4)C1=C[C@H](COCc1ccccc1)O[C@@H]2C	.	-3	.	.	.
COCCN(CCOC)Cc1c(O)ccc2c1O/C(=C\c1ccco1)C2=O	.	-1	91*	70	+
Cc1[nH]nc2c1C(c1ccccc1)N(c1ccccc1)C2=O (stereo not given)	.	0	.	.	.
COCc1cc(N2CCN(C(=O)OC(C)(C)C)C[C@H]2C)ccc1N1CC[C@H](O)C1	.	3	.	.	.
Nc1[nH]c(C(=O)c2ccccc2)c(-c2ccc(Cl)c(F)c2)c1C(=O)c1c[nH]c2ccccc12	.	-6	.	.	.
COC/C=C/C1=CC2=CC(=O)C(C)(OC(=O)c3cnc4ccccc4n3)C(=O)C2=CN1c1ccccc1 (stereo not given)	.	9	63*	.	+
O=C(CSc1nc(Cc2ccccc2)nc2ccccc12)Nc1ccc2c(c1)OCCO2	-2	4	5	38*	i
O=C(O)c1ccccc1NS(=O)(=O)c1cccc(-n2sc3ccccc3c2=O)c1	.	0	47*	11	+
Cc1[nH]n(-c2ccccc2)c(=O)c1/C=N/n1c(C)nc2ccccc2c1=O	-3	2	1	6	+
COC(=O)[C@]12C[C@H](CC(=O)NCCc3ccccc3OC)C(=O)N(Cc3ccc4c(c3)OCO4)C1=C[C@H](C(C)(C)C)O[C@@H]2C	.	4	.	.	.
Oc1ccc(C=Nc2cccc3ncccc23)c(O)c1	-2	3	58	23	+
COC(=O)c1cccc(-n2c(C)cc(O)cc2=O)c1	.	8	.	.	.
